Experimental data as given in ChEMBL document CHEMBL1142170, “Mechanism of activation of beta-D-2'-deoxy-2'-fluoro-2'-c-methylcytidine and inhibition of hepatitis C virus NS5B RNA polymerase” (Antimicrob Agents Chemother, 2007).
The source made the active and inactive calls. The rule behind the calls is not given here.

Experiments:
[1] = test system: Hepacivirus hominis; experiment: Activity of HCV NS5B RNA polymerase assessed as incorporation of 32P-UMP into RNA
Method in brief: (§1)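 Recombinant C-terminal 21-aa truncated HCV NS5B on minus IRES RNA template, 50 mM HEPES pH 7.5, 1 mM MgCl2, 0.75 mM MnCl2, 2 mM DTT, [α-32P]UTP, 27°C. One NTP varied, other three fixed at saturating levels. Aliquots quenched with EDTA/NaCl/citrate, product retained on Hybond N+ membrane, counted by scintillation. Rates from time-course slopes, fit for steady-state parameters.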

[2] = test system: Hepacivirus hominis; experiment: Ratio of Kcat to Km for HCV NS5B RNA polymerase; method in brief: as §1
[3] = test system: Hepacivirus hominis; experiment: Ratio of Kcat to Km for HCV NS5B RNA polymerase S282T mutant
Method in brief: (§2)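 Steady-state assay with purified 21-aa C-terminally truncated HCV NS5B (S282T) on minus-IRES RNA template. Conditions: 50 mM HEPES pH 7.5, 1 mM MgCl2, 0.75 mM MnCl2, 2 mM DTT, [α-32P]UTP tracer, 27°C. One NTP varied, other three held at saturating levels. Rates came from product time courses; products were dot-blotted on Hybond N+ and counted by scintillation.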

[4] = test system: Nc1ccn([C@@H]2O[C@H](CO)[C@@H](O)C2(F)F)c(=O)n1; details: Homo sapiens; HepG2
[5] = test system: Nc1ccn([C@@H]2O[C@H](CO)[C@@H](O)[C@H]2F)c(=O)n1; details: Homo sapiens; HepG2
[6] = test system: C[C@@]1(F)[C@H](O)[C@@H](CO)O[C@H]1n1ccc(N)nc1=O; details: Homo sapiens; HepG2
[7] = test system: C[C@@]1(O)[C@H](O)[C@@H](CO)O[C@H]1n1ccc(N)nc1=O; details: Homo sapiens; HepG2
[8] = test system: C[C@@H]1[C@H](O)[C@@H](CO)O[C@H]1n1ccc(N)nc1=O; details: Homo sapiens; HepG2
[9] = test system: Nc1ccn([C@@H]2O[C@H](CO)[C@@H](O)C2(F)F)c(=O)n1; details: Homo sapiens; HepG2; remark: listed apart in the source
[10] = test system: Nc1ccn([C@@H]2O[C@H](CO)[C@@H](O)[C@H]2F)c(=O)n1; details: Homo sapiens; HepG2; remark: listed apart in the source
[11] = test system: C[C@@]1(F)[C@H](O)[C@@H](CO)O[C@H]1n1ccc(N)nc1=O; details: Homo sapiens; HepG2; remark: listed apart in the source
[12] = test system: C[C@@]1(O)[C@H](O)[C@@H](CO)O[C@H]1n1ccc(N)nc1=O; details: Homo sapiens; HepG2; remark: listed apart in the source
[13] = test system: C[C@@H]1[C@H](O)[C@@H](CO)O[C@H]1n1ccc(N)nc1=O; details: Homo sapiens; HepG2; remark: listed apart in the source
[14] = target: T1, Uridine-cytidine kinase 1 (Homo sapiens) (UniProt Q9HA47); experiment: Activity of human UCK1 expressed in Huh7 cells assessed as phosphorylation by coupled enzyme assay; format: cell-based; details: Huh-7
T1 sequence (whole entry): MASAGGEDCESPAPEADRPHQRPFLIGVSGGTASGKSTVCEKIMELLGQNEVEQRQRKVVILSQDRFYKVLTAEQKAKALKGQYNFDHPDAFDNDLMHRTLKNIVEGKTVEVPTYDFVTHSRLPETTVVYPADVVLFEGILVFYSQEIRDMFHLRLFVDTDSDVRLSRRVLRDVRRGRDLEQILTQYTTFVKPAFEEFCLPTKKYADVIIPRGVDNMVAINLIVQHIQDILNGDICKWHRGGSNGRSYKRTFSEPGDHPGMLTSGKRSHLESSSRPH
Method in brief: (§3)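 His-tagged human UCK-1 cloned from Huh-7 cells, assayed at 25°C by pyruvate kinase/lactate dehydrogenase coupling, NADH oxidation at 340 nm. Buffer 64 mM Tris-HCl pH 7.5, 1 mM ATP, Mg2+, phosphoenolpyruvate. Enzyme 41 nM, or 410 nM for 2′-C-methyl cytidines. Substrate concentration varied. Steady-state parameters reported as mean ± SD.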

[15] = target: T1, Uridine-cytidine kinase 1 (Homo sapiens); experiment: Activity of human UCK1 expressed in Huh7 cells assessed as phosphorylation up to 1 mM by coupled enzyme assay; format: cell-based; details: Huh-7; method in brief: as §3
[16] = target: T1, Uridine-cytidine kinase 1 (Homo sapiens); experiment: Ratio of Kcat to Km for UCK1 activity expressed in Huh7 cells; format: cell-based; details: Huh-7; method in brief: as §3
[17] = target: T1, Uridine-cytidine kinase 1 (Homo sapiens); experiment: Ratio of Kcat to Km for UCK1 activity expressed in Huh7 cells up to 1 mM; format: cell-based; details: Huh-7; method in brief: as §3
[18] = test system: HepG2; experiment: Activity of human NDPK expressed in HepG2 cells assessed as phosphorylation by coupled enzyme assay; format: cell-based
Method in brief: (§4)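 Human NDPK cloned from HepG2 cells, 216 nM, 37°C, with 1 mM ATP in Tris-HCl pH 7.5 coupled to pyruvate kinase/lactate dehydrogenase. NADH oxidation read at 340 nm. Diphosphate substrate concentration varied, Km and kcat as mean ± SD.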

[19] = test system: HepG2; experiment: Ratio of Kcat to Km for NDPK activity expressed in HepG2 cells; format: cell-based; details: Homo sapiens; method in brief: as §4
[20] = test system: O=c1ccn([C@@H]2O[C@H](COP(=O)(O)OP(=O)(O)OP(=O)(O)O)[C@@H](O)[C@H]2O)c(=O)[nH]1; experiment: (§5) Activity of HCV NS5B RNA polymerase S282T assessed as incorporation of 32P-UMP into RNA; details: Hepacivirus hominis; method in brief: as §2
[21] = test system: Nc1ncnc2c1ncn2[C@@H]1O[C@H](COP(=O)(O)OP(=O)(O)OP(=O)(O)O)[C@@H](O)[C@H]1O; experiment: as §5; details: Hepacivirus hominis; method in brief: as §2
[22] = test system: Nc1nc2c(c(=O)[nH]1)NCN2[C@@H]1O[C@H](COP(=O)(O)OP(=O)(O)OP(=O)(O)O)[C@@H](O)[C@H]1O; experiment: as §5; details: Hepacivirus hominis; method in brief: as §2
[23] = test system: Nc1ccn([C@@H]2O[C@H](COP(=O)(O)OP(=O)(O)OP(=O)(O)O)[C@@H](O)[C@H]2O)c(=O)n1; experiment: as §5; details: Hepacivirus hominis; method in brief: as §2
[24] = test system: RNA-directed RNA polymerase (Hepacivirus hominis), O39930 [S282T]; experiment: Ratio of Ki to Km for HCV NS5B RNA polymerase S282T mutant
Method in brief: (§6)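 Purified 21-aa C-terminally truncated NS5B (S282T; wild type for comparison) on minus-IRES template, run in 50 mM HEPES pH 7.5 with 1 mM MgCl2, 0.75 mM MnCl2, 2 mM DTT and [α-32P]UTP at 27°C. Natural substrate and inhibitor were both varied against fixed remaining NTPs (UTP 10 μM, others 100 μM). Product was membrane-captured and counted. Ki was obtained by fitting a competitive inhibition equation.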

[25] = test system: Hepacivirus hominis; experiment: Ratio of Ki/Km of HCV NS5B RNA polymerase S282T mutant to Ki/Km of HCV NS5B RNA polymerase; method in brief: as §6
[26] = test system: Hepacivirus hominis; experiment: Inhibition of HCV NS5B RNA polymerase S282T mutant assessed as incorporation of 32P-UMP into RNA; method in brief: as §6
[27] = test system: Hepacivirus hominis; experiment: Inhibition of HCV NS5B RNA polymerase assessed as incorporation of 32P-UMP into RNA
Method in brief: (§7)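 Steady-state Ki against truncated NS5B (wild-type and S282T) on minus IRES template, 27°C, HEPES pH 7.5 with Mg2+/Mn2+/DTT and [α-32P]UTP. For ATP analog, UTP 10, GTP and CTP 100 μM, ATP and inhibitor varied. For CTP analogs, UTP 10, ATP and GTP 100 μM, CTP and inhibitor varied. Membrane-bound product counted, rates fit to competitive inhibition.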

[28] = test system: Hepacivirus hominis; experiment: Ratio of Ki to Km for HCV NS5B RNA polymerase; method in brief: as §7
[29] = target: T1, Uridine-cytidine kinase 1 (Homo sapiens); experiment: Activity of human UCK1 expressed in Huh7 cells assessed as phosphorylation up to 3 mM by coupled enzyme assay; format: cell-based; details: Huh-7; method in brief: as §3
[30] = target: T1, Uridine-cytidine kinase 1 (Homo sapiens); experiment: Ratio of Kcat to Km for UCK1 activity expressed in Huh7 cells up to 3 mM; format: cell-based; details: Huh-7; method in brief: as §3

Deoxycytidine kinase (Homo sapiens), P27707, sequence (P27707 whole entry): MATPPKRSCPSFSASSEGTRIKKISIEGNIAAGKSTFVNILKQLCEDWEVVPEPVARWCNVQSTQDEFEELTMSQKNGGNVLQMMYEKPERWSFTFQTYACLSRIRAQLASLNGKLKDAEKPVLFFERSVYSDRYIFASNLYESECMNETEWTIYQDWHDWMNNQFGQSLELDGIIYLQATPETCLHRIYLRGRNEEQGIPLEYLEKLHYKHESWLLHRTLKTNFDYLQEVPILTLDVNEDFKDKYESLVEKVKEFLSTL

## Nc1ncnc2c1ncn2[C@@H]1O[C@H](COP(=O)(O)OP(=O)(O)OP(=O)(O)O)[C@@H](O)[C@H]1O
[1]
  Km: 2.7 µM
  kcat: 3.33e-05 s⁻¹
[2]
  kcat/Km: 12.3 M⁻¹ s⁻¹
[3]
  kcat/Km: 10.7 M⁻¹ s⁻¹

## Deoxycytidine kinase (Homo sapiens), P27707
[4]
  Km: 1.4 µM
  kcat: 0.038 s⁻¹
[5]
  Km: 4.7 µM
  kcat: 0.05 s⁻¹
[6]
  Km: 81.2 µM
  kcat: 0.016 s⁻¹
[7]
  Km: 914 µM
  kcat: 0.011 s⁻¹
[8]
  Km: 46.2 µM
  kcat: 0.048 s⁻¹
[9]
  kcat/Km: 27000 M⁻¹ s⁻¹
[10]
  kcat/Km: 11000 M⁻¹ s⁻¹
[11]
  kcat/Km: 190 M⁻¹ s⁻¹
[12]
  kcat/Km: 12 M⁻¹ s⁻¹
[13]
  kcat/Km: 1000 M⁻¹ s⁻¹

## Nc1ccn([C@H]2C[C@H](O)[C@@H](CO)O2)c(=O)n1
[14]
  Activity: inactive
[15]
  Activity: inactive
[16]
  Activity: inactive
[17]
  Activity: inactive

## C[C@@]1(F)[C@H](O)[C@@H](COP(=O)(O)OP(=O)(O)O)O[C@H]1n1ccc(N)nc1=O
[18]
  Km: 1380 µM
  kcat: 21 s⁻¹
[19]
  kcat/Km: 15000 M⁻¹ s⁻¹

## RNA-directed RNA polymerase (Hepacivirus hominis), O39930 S282T
[20]
  Km: 0.18 µM
  kcat: 0.000125 s⁻¹
[21]
  Km: 0.26 µM
  kcat: 0.000167 s⁻¹
[22]
  Km: 5 µM
  kcat: 0.000198 s⁻¹
[23]
  Km: 2.7 µM
  kcat: 0.000214 s⁻¹

## C[C@@]1(O)[C@H](O)[C@@H](CO)O[C@H]1n1ccc(N)nc1=O
[14]
  Activity: inactive
[16]
  Activity: inactive

## C[C@@]1(O)[C@H](O)[C@@H](COP(=O)(O)OP(=O)(O)OP(=O)(O)O)O[C@H]1n1ccc(N)nc1=O
[24]
  Ki/Km: 1.4
[25]
  Ratio: 12
[26]
  Km: 2.7 µM
[27]
  Km: 13.7 µM
[28]
  Ki/Km: 0.12

## C[C@@]1(F)[C@H](O)[C@@H](CO)O[C@H]1n1ccc(N)nc1=O
[14]
  Activity: inactive
[29]
  Activity: inactive
[16]
  Activity: inactive
[30]
  Activity: inactive

## O=c1ccn([C@@H]2O[C@H](COP(=O)(O)OP(=O)(O)OP(=O)(O)O)[C@@H](O)[C@H]2O)c(=O)[nH]1
[1]
  Km: 0.4 µM
  kcat: 2.13e-05 s⁻¹
[2]
  kcat/Km: 53.3 M⁻¹ s⁻¹
[3]
  kcat/Km: 11.5 M⁻¹ s⁻¹

## Nc1ccn([C@@H]2O[C@H](COP(=O)(O)OP(=O)(O)OP(=O)(O)O)[C@@H](O)[C@H]2O)c(=O)n1
[1]
  Km: 13.7 µM
  kcat: 2.53e-05 s⁻¹
[2]
  kcat/Km: 1.83 M⁻¹ s⁻¹
[3]
  kcat/Km: 1.32 M⁻¹ s⁻¹

## Nc1ccn([C@@H]2O[C@H](COP(=O)(O)OP(=O)(O)O)[C@@H](O)[C@H]2O)c(=O)n1
[18]
  Km: 307 µM
  kcat: 183 s⁻¹
[19]
  kcat/Km: 600000 M⁻¹ s⁻¹

## C[C@@]1(F)[C@H](O)[C@@H](COP(=O)(O)OP(=O)(O)OP(=O)(O)O)O[C@H]1n1ccc(N)nc1=O
[24]
  Ki/Km: 0.93
[25]
  Ratio: 3
[26]
  Km: 2.7 µM
[27]
  Km: 13.7 µM
[28]
  Ki/Km: 0.31

## C[C@@]1(O)[C@H](O)[C@@H](COP(=O)(O)OP(=O)(O)OP(=O)(O)O)O[C@H]1n1cnc2c(N)ncnc21
[24]
  Ki/Km: 84
[25]
  Ratio: 150
[26]
  Km: 0.26 µM
[27]
  Km: 2.7 µM
[28]
  Ki/Km: 0.56
